Results reported in ChEMBL document CHEMBL4118021, “Studies of TAK1-centered polypharmacology with novel covalent TAK1 inhibitors” (Bioorg Med Chem, 2017).
Active and inactive are the calls of the source. The rule behind the calls is not given here.

Tests used:
[1] = target: Trifunctional purine biosynthetic protein adenosine-3 (Homo sapiens) (UniProt P22102); assay: Binding affinity to GART in human NCI-H23 cells at 1 uM by mass spectrometry based pull down assay; assay type: cell-based
[2] = target: Dual specificity mitogen-activated protein kinase kinase 2 (Homo sapiens) (UniProt P36507); assay: Binding affinity to MAP2K2 in human NCI-H23 cells at 1 uM by mass spectrometry based pull down assay; assay type: cell-based
Dual specificity mitogen-activated protein kinase kinase 2 (Homo sapiens), sequence (P36507 whole entry): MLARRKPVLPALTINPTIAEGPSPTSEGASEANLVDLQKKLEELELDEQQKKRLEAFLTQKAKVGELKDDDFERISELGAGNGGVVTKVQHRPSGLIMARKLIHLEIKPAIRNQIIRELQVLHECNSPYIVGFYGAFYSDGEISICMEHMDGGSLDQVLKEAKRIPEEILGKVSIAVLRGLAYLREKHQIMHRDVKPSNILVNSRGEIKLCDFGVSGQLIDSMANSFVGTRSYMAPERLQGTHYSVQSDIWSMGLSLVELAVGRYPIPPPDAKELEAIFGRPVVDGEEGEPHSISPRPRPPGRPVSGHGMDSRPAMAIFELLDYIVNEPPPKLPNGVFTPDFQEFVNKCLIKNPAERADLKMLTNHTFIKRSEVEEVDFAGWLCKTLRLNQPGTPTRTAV

[3] = target: Multifunctional protein CAD (Homo sapiens) (UniProt P27708); assay: Binding affinity to CAD in human NCI-H23 cells at 1 uM by mass spectrometry based pull down assay; assay type: cell-based
Multifunctional protein CAD (Homo sapiens), sequence (P27708 whole entry): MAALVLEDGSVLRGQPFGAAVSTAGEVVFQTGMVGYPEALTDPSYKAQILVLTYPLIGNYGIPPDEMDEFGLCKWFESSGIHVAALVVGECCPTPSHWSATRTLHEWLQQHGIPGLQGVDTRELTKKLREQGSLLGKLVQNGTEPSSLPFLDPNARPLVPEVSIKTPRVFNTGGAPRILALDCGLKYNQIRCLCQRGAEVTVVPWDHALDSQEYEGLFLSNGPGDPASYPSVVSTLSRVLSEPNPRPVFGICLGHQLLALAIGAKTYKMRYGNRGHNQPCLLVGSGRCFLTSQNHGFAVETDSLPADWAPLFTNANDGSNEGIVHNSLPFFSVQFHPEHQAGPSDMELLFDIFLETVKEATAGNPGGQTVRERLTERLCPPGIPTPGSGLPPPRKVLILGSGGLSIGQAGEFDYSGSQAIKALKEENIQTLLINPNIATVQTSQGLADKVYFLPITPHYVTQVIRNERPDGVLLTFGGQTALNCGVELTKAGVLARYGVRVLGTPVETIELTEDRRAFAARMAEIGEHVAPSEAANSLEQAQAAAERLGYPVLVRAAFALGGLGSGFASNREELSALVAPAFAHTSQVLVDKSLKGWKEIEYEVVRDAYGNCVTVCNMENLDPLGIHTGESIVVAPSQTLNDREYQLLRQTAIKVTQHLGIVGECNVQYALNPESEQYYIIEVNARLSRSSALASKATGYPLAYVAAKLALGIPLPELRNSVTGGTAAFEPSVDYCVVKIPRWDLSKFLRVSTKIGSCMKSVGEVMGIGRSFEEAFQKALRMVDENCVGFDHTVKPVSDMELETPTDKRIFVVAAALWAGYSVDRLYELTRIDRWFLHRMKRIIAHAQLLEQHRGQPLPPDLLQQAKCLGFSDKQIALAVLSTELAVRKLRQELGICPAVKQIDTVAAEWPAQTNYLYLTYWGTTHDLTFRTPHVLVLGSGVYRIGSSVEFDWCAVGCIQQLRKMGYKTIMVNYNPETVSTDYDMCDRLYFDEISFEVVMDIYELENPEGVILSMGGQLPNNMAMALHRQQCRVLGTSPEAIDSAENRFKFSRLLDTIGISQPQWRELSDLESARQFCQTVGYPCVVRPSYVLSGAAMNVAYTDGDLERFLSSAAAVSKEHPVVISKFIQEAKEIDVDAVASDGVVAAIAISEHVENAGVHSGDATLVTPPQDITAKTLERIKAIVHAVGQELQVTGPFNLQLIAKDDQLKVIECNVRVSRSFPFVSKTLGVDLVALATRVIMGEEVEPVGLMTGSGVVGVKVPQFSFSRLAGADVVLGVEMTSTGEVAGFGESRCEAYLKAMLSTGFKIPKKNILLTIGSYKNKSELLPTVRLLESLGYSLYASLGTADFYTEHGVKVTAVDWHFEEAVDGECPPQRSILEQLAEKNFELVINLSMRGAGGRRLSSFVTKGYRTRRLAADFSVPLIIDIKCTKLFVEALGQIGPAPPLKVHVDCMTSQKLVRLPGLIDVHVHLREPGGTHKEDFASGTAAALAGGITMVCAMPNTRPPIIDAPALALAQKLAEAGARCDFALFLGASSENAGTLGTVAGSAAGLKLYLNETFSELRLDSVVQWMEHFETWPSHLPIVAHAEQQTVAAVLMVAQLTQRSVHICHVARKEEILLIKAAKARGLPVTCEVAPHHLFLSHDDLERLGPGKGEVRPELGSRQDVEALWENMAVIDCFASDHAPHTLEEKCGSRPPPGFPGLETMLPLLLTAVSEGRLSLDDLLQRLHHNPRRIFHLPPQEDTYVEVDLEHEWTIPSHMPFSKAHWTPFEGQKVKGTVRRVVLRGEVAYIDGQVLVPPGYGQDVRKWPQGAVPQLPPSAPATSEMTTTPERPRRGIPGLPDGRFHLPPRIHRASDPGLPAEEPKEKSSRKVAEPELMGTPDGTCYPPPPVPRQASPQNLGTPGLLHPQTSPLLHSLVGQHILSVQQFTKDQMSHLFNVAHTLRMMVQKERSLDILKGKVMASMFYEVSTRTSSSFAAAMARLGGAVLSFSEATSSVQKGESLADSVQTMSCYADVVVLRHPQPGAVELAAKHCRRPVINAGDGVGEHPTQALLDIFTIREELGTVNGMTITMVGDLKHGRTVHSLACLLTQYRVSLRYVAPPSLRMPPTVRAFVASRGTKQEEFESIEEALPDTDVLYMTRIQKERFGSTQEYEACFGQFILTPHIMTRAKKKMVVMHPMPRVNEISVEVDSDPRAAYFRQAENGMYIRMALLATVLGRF

[4] = target: Glutathione S-transferase kappa 1 (Homo sapiens) (UniProt Q9Y2Q3); assay: Binding affinity to GSTK1 in human NCI-H23 cells at 1 uM by mass spectrometry based pull down assay; assay type: cell-based
[5] = target: Dynamin-binding protein (Homo sapiens) (UniProt Q6XZF7); assay: Binding affinity to DNMBP in human NCI-H23 cells at 1 uM by mass spectrometry based pull down assay; assay type: cell-based
[6] = target: Epithelial splicing regulatory protein 1 (Homo sapiens) (UniProt Q6NXG1); assay: Binding affinity to ESRP1 in human NCI-H358 cells at 1 uM by mass spectrometry based pull down assay; assay type: cell-based
[7] = target: Far upstream element-binding protein 1 (Homo sapiens) (UniProt Q96AE4); assay: Binding affinity to FUBP1 in human NCI-H23 cells at 1 uM by mass spectrometry based pull down assay; assay type: cell-based
[8] = target: F-actin-capping protein subunit beta (Homo sapiens) (UniProt P47756); assay: Binding affinity to CAPZB in human NCI-H23 cells at 1 uM by mass spectrometry based pull down assay; assay type: cell-based
F-actin-capping protein subunit beta (Homo sapiens), sequence (P47756 whole entry, the tested form may be a part): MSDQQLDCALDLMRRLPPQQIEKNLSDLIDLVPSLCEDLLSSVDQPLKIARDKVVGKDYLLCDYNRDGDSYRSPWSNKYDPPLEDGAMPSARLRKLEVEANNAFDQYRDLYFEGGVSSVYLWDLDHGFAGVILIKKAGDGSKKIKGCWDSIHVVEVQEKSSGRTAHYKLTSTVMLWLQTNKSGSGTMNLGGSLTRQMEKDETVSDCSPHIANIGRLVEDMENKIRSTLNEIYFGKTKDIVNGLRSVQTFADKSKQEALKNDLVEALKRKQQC

[9] = target: Transmembrane emp24 domain-containing protein 10 (Homo sapiens) (UniProt P49755); assay: Binding affinity to TMED10 in human NCI-H358 cells at 1 uM by mass spectrometry based pull down assay; assay type: cell-based
[10] = target: BLOC-2 complex member HPS6 (Homo sapiens) (UniProt Q86YV9); assay: Binding affinity to HPS6 in human NCI-H358 cells at 1 uM by mass spectrometry based pull down assay; assay type: cell-based
[11] = target: 14-3-3 protein gamma (Homo sapiens) (UniProt P61981); assay: Binding affinity to YWHAG in human NCI-H23 cells at 1 uM by mass spectrometry based pull down assay; assay type: cell-based
14-3-3 protein gamma (Homo sapiens), sequence (P61981 whole entry): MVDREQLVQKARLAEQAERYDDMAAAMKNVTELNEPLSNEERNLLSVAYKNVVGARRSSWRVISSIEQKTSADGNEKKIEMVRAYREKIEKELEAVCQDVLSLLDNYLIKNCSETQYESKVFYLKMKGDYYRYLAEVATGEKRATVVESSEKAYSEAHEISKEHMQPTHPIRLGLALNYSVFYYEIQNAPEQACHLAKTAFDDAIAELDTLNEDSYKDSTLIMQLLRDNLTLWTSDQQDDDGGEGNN

[12] = target: AH receptor-interacting protein (Homo sapiens) (UniProt O00170); assay: Binding affinity to AIP in human NCI-H23 cells at 1 uM by mass spectrometry based pull down assay; assay type: cell-based
AH receptor-interacting protein (Homo sapiens), sequence (O00170 whole entry): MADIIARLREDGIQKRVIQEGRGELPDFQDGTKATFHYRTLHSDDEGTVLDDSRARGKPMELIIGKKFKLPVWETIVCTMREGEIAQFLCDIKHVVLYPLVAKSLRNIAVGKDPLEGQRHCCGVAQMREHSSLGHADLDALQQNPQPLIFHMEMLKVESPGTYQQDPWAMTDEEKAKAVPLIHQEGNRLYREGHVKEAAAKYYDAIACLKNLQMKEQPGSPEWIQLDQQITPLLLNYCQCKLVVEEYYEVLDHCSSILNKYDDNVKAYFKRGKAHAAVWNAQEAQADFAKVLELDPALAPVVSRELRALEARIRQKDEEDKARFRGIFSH
Summary of the method: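 NCI-H23 or NCI-H358 cells were grown and lysed. Lysates were incubated overnight at 4 °C with 1 μM biotinylated covalent probe or DMSO, then pulled down on streptavidin beads. Proteins were run on polyacrylamide gels and stained with Coomassie. Bands were excised, digested and identified by mass spectrometry.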

[13] = target: Tubulin alpha-1A chain (Homo sapiens) (UniProt Q71U36); assay: Binding affinity to TUBA1A in human NCI-H23 cells at 1 uM by mass spectrometry based pull down assay; assay type: cell-based
[14] = target: B-cell receptor-associated protein 31 (Homo sapiens) (UniProt P51572); assay: Binding affinity to BCAP31 in human NCI-H23 cells at 1 uM by mass spectrometry based pull down assay; assay type: cell-based
[15] = target: DnaJ homolog subfamily A member 2 (Homo sapiens) (UniProt O60884); assay: Binding affinity to DNAJA2 in human NCI-H23 cells at 1 uM by mass spectrometry based pull down assay; assay type: cell-based
DnaJ homolog subfamily A member 2 (Homo sapiens), sequence (O60884 whole entry): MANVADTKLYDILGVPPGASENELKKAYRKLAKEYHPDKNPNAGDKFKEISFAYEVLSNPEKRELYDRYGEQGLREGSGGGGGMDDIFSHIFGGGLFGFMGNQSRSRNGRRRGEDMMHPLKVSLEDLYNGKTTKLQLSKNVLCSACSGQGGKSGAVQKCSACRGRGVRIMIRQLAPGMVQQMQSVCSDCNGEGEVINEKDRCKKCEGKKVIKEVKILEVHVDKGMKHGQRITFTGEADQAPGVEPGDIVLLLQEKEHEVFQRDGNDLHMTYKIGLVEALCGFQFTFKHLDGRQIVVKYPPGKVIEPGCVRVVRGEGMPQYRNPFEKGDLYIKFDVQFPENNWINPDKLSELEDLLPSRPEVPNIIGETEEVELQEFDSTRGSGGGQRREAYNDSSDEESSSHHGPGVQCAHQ

[16] = target: Interleukin-1 receptor-associated kinase 1 (Homo sapiens) (UniProt P51617); assay: Binding affinity to IRAK1 in human NCI-H358 cells at 1 uM by mass spectrometry based pull down assay; assay type: cell-based
[17] = target: Deoxyribose-phosphate aldolase (Homo sapiens) (UniProt Q9Y315); assay: Binding affinity to DERA in human NCI-H358 cells at 1 uM by mass spectrometry based pull down assay; assay type: cell-based
[18] = target: Platelet-derived growth factor receptor beta (Homo sapiens) (UniProt P09619); assay: Inhibition of human PDGFRB (582 to 1009 residues) expressed in bacterial expression system assessed as enzyme activity at 10 uM by KINOMEScan assay relative to control; parameters: scale not given: the % may be the effect or the level left
Platelet-derived growth factor receptor beta (Homo sapiens), sequence (P09619 whole entry, the tested form may be a part): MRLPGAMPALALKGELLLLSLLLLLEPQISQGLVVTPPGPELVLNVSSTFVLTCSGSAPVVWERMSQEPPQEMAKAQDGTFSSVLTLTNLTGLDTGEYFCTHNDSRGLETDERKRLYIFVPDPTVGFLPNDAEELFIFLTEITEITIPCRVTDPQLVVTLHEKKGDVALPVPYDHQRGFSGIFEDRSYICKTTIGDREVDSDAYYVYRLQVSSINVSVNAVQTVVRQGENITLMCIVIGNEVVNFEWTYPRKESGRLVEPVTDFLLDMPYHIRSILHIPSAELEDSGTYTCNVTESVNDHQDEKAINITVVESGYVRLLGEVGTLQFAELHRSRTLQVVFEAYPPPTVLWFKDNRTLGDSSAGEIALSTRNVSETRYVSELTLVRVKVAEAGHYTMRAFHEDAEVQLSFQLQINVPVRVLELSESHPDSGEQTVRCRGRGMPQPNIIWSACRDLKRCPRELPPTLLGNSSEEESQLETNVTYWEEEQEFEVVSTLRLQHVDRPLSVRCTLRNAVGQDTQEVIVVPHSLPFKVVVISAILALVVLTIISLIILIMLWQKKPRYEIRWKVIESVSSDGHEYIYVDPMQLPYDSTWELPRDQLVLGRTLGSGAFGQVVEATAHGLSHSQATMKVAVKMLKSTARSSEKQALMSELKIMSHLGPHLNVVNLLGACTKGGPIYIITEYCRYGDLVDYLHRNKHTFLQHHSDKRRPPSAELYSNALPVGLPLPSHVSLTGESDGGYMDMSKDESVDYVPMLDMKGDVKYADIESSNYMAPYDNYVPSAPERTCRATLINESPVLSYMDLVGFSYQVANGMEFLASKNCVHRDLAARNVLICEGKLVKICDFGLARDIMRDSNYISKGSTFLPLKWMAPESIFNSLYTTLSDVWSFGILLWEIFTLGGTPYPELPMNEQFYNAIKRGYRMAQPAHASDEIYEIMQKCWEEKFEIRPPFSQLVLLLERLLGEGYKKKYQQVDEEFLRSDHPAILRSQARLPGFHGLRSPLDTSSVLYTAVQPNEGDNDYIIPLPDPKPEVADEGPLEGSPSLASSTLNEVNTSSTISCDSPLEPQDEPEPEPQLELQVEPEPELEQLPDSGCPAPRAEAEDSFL
Summary of the method: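 In vitro ATP-site competition binding assay across a panel of 456 kinases, with compound tested at 1 and 10 μM.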

[19] = target: BMP-2-inducible protein kinase (Homo sapiens) (UniProt Q9NSY1); assay: Inhibition of human BIKE (34 to 329 residues) expressed in bacterial expression system assessed as enzyme activity at 10 uM by KINOMEScan assay relative to control; parameters: scale not given: the % may be the effect or the level left
Summary of the method: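 In vitro ATP-site competition binding assay (KinomeScan) across a panel of 456 kinases. Compound was tested at 1 and 10 μM. The read-out is the binding inhibition score relative to control.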

[20] = target: Tyrosine-protein kinase Fyn (Homo sapiens) (UniProt P06241); assay: Inhibition of FYN in human SKCO1 cells at 1 uM after 4 hrs using biotin labeled VAIKTLKPGTMSPESFLEEAQIMK probe by mass-spectrometric analysis relative to control; assay type: cell-based
[21] = target: Tyrosine-protein kinase JAK1 (Homo sapiens) (UniProt P23458); assay: Inhibition of JAK1 domain2 in human SKCO1 cells at 1 uM after 4 hrs using biotin labeled IGDFGLTKAIETDKEYYTVK probe by mass-spectrometric analysis relative to control; assay type: cell-based
[22] = target: T1, Mitogen-activated protein kinase kinase kinase 7 (Homo sapiens) (UniProt O43318); assay: Inhibition of biotin-labeled N-(2-(2-(2-(2-(4-(4-((4-((2-Acrylamidophenyl)amino)-5-chloropyrimidin-2-yl)amino)phenyl)piperazin-1-yl)ethoxy)ethoxy)ethoxy)ethyl)-5-((3aS,4S,6aR)-2-oxohexahydro-1H-thieno[3,4-d]imidazol-4-yl)pentanamide probe binding to TAK1 in human NCI-H358 cells at 10 uM after 6 hrs by immunoblot based competitive pull down assay; assay type: cell-based
T1 sequence (whole entry): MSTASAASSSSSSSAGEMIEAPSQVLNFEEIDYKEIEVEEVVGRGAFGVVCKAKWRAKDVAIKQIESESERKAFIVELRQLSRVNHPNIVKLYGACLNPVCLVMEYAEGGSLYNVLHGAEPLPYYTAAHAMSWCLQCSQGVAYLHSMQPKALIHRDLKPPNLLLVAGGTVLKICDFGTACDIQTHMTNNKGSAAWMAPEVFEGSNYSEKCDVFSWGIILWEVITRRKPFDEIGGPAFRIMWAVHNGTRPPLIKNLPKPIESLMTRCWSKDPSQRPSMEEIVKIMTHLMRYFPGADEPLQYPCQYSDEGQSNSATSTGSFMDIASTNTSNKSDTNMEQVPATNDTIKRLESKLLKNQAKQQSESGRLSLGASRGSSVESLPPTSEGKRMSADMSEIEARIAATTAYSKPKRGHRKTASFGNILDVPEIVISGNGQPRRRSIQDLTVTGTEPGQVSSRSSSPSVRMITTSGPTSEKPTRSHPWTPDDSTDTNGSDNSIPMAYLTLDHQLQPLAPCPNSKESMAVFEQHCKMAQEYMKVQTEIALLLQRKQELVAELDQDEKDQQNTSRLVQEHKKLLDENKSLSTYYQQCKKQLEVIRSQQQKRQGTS
Summary of the method: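 H358 cells given 1 or 10 μM compound for 6 h, medium removed, cells rinsed twice with cold PBS and lysed in MPER buffer. Lysates incubated overnight at 4 °C with 1 μM biotinylated covalent probe, captured on streptavidin beads, and TAK1 recovery assessed by immunoblotting with anti-TAK1 antibody.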

With `C=CC(=O)Nc1ccccc1Nc1nc(Nc2ccc(N3CCN(CCOCCOCCOCCNC(=O)CCCC[C@@H]4SC[C@@H]5NC(=O)N[C@@H]54)CC3)cc2)ncc1Cl` the Activity [1] was “Active”, the Activity [2] was “Active” and the Activity [3] was “Active”. The Activity [4] was “Active”, the Activity [5] was “Active” and the Activity [6] was “Active”. The Activity [7] was “Active”, the Activity [8] was “Active” and the Activity [9] was “Active”. For the same compound, the Activity [10] was “Active”, the Activity [11] was “Active” and the Activity [12] was “Active”. For the same compound, the Activity [13] was “Active”, the Activity [14] was “Active” and the Activity [15] was “Active”. The Activity [16] was “Active” and the Activity [17] was “Active”.
`COc1cc(O)c2c(c1)/C=C/C[C@H](O)[C@H](O)C(=O)/C=C\C[C@H](C)OC2=O` gave an Activity [18] of 0.05% and an Activity [19] of 3.8%.
Work on `C=CC(=O)Nc1ccccc1Nc1nc(Nc2ccc(N3CCN(C)CC3)cc2)ncc1Cl` yielded an inhibition [20] of 8.3% and an inhibition [21] of 2.6%.
In the case of `C=CC(=O)Nc1ccccc1Oc1nc(Nc2cnn(CCOC)c2)ncc1Cl`, the inhibition [22] is reported as “Active”.
